In paper PMC3944102 (ACS chemical biology, 2013):
Where two headings read alike, the source gives them in different places.

Experiments:
[1] = biological target: T1, VopS (Vibrio parahaemolyticus serotype O3:K6, UniProt Q87P32); experiment: biochemical
[2] = tested on: VopS; details: read-out: KM of VopS for ATP; cited from earlier work
[3] = biological target: T1, VopS; experiment: biochemical; details: for inhibition at 11 µM: read-out: Primary screen inhibition; for Primary screen inhibition: LOPAC screen at 11 µM, FP read at 3 h, average of three replicates
[4] = biological target: PAD4 (Homo sapiens, UniProt Q9UM07); experiment: PAD4 FP-ABPP HTS counterscreen with fluorescein-conjugated F-amidine; format: biochemical
In short: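 Fluorescence polarization read-out with the fluorescein-tagged probe FFA, which covalently modifies an active-site cysteine of PAD4 and gives a time-dependent rise in FP when incubated with the enzyme. Test compounds were run as concentration-response curves, and inhibition was read as reduced FP. Used as a counterscreen to flag quenchers, aggregators and other non-specific FP decreasers.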

[5] = biological target: T1, VopS; experiment: biochemical; format: biochemical; details: for Labeling of Cdc42 in gel (in words): 10 µM inhibitor; for inhibition at 10 µM: read-out: Gel based % inhibition VopS; for Gel based % inhibition VopS: 10 µM compound, relative to DMSO control
[6] = tested on: VopS; experiment: biochemical; format: biochemical, Vibrio parahaemolyticus; details: VopS over HYPE, from gel based % inhibition at 10 µM
[7] = tested on: HYPE Fic E234G; experiment: Gel-based secondary screen, HYPE Fic E234G with histone H3 as substrate; format: biochemical, human; details: 10 µM compound, relative to DMSO control
[8] = biological target: T1, VopS; format: biochemical
[9] = tested on: VopS transfected HeLa cells; experiment: Cellular protein AMPylation, Western blot; format: cell-based; details: Western blotting, 1 and 3 at 10 µM, 4 at 5 µM, 18 h
[10] = tested on: VopS transfected HeLa cells; experiment: Cell rounding phenotype induced by VopS overexpression; format: cell-based; details: 10 µM
[11] = biological target: VopSΔ30 (Vibrio parahaemolyticus serotype O3:K6, UniProt Q87P32); experiment: Differential hydrogen deuterium exchange; format: binding; details: 10 µM VopSΔ30, 100 µM or 30 µM ligand
[12] = read-out: CRC IC50 PAD4, PAD4 targeted FP-ABPP assay

Sequence of PAD4 (Q9UM07 whole entry, species assumed): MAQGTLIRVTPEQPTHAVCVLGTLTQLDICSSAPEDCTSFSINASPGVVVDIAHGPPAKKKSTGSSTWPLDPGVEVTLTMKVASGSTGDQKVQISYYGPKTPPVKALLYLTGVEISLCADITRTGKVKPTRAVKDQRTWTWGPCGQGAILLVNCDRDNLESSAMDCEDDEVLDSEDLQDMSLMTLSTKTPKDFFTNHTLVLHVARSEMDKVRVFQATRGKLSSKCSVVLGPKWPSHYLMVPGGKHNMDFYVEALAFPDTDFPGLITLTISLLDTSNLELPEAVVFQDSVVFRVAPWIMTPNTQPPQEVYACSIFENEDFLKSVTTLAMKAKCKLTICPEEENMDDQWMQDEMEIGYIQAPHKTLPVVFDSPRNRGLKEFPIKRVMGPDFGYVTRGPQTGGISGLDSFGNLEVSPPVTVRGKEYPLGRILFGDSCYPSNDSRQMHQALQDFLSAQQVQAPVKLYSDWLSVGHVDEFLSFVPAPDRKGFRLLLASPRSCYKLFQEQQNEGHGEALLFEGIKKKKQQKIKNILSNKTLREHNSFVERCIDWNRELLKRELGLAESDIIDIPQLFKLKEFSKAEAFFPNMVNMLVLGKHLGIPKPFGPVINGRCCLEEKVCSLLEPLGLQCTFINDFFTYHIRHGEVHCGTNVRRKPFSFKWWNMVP

Structure (SMILES) | IC50 ([1]; IC50(ATP), 3 h, 7 replicates, ATP out competing Fl-ATP) [µM] | IC50 ([1]; IC50, at 1, 2, and 3 h) [µM] | Km [2] [µM] | inhibition at 11 µM [3] [%] | IC50 [4] [µM] | Labeling of Cdc42 in gel (in words) [5] | inhibition at 10 µM [5] [%] | Fold selective [6] [fold] | Gel based % inhibition HYPE [7] [%] | Kii ([8]; varied substrate ATP) [µM] | Mechanism of inhibition ([8]; varied substrate ATP) | Kii ([8]; varied substrate Cdc42) [µM] | Mechanism of inhibition ([8]; varied substrate Cdc42) | Cellular protein AMPylation [9] | Reversal of cell rounding phenotype [10] | Primary screen inhibition [3] | IC50 [4, 12] [µM] | Gel based % inhibition VopS [5] [%] | HDX protection / binding region of VopS [11] | Ki ([8]; competitive with respect to Cdc42) [µM]
Nc1ncnc2c1ncn2[C@@H]1O[C@H](COP(=O)(O)OP(=O)(O)OP(=O)(O)O)[C@@H](O)[C@H]1O [ATP, adenosine triphosphate] | 7 ± 1 | 6.8 to 7 | ~50 | – | – | – | – | – | – | – | – | – | – | – | – | – | – | – | – | –
CC(C)(Sc1ccc(CCN(CCCCC2CCCCC2)C(=O)NC2CCCCC2)cc1)C(=O)O [Compound 1, GW7647] | – | – | – | 61 | > 59 | decrease in labeling | 55 | 6 | 10 | 41 ± 5 | Non-competitive | 20 ± 1 | Non-competitive | decreased cellular protein AMPylation | unable to reverse the cell rounding phenotype | – | – | – | – | –
Nc1ncnc2c1ncn2[C@@H]1O[C@H](COP(=O)(O)OP(=O)(O)OP(=O)(O)OP(=O)(O)OC[C@H]2O[C@@H](n3cnc4c(N)ncnc43)[C@H](O)[C@@H]2O)[C@@H](O)[C@H]1O [Compound 2, Ap4A] | – | – | – | – | – | – | – | – | 41 | – | – | – | – | – | – | 47% ± 4 | > 59 | 3 | – | –
CC(C)c1ccc2c(c1)c(SC(C)(C)C)c(CC(C)(C)C(=O)O)n2Cc1ccc(Cl)cc1 [Compound 3, MK886] | – | – | – | – | – | decrease in labeling | – | 6 | 4 | 50 ± 6 | Non-competitive | 99 ± 16 | Non-competitive | decreased cellular protein AMPylation | unable to reverse the cell rounding phenotype | 41% ± 3 | > 59 | 22 | increased protection within the N-terminus of VopS (residues 59–75) | –
Clc1ccc(C(c2ccc(Cl)cc2)n2cc[n+](CC(OCc3ccc(Cl)cc3Cl)c3ccc(Cl)cc3Cl)c2)cc1 (stereo not drawn) [Compound 4, calmidazolium] | – | – | – | 33 | > 59 | decrease in labeling | 63 | 32 | 2 | 26 ± 4 | Non-competitive | 6 ± 1 | Competitive | did not show a significant decrease | – | – | – | – | binds to the N-terminal region of VopS (in particular residues 59–63) | 6 ± 1
